Source: ChEMBL document CHEMBL1158076, “Bioactive guaianolides from siyekucai (Ixeris chinensis)” (J Nat Prod, 2006)
Structures can show the parent of a compound that is named as a salt. Activity calls are given as the source filed them. The rule behind the calls is not given here.

Columns and labels:
[1] = tested on: WI-38; assay: Cytotoxicity against human WI38 cells; format: functional, cell-based
[2] = tested on: A549; assay: Inhibition of ICAM1 induction in human A549 cells pretreated for 1 hr in presence of TNFalpha for 6 hrs; format: functional, cell-based
[3] = tested on: A549; assay: Inhibition of ICAM1 induction in human A549 cells pretreated for 1 hr in presence of IL1alpha for 6 hrs; format: functional, cell-based
[4] = Cytotoxicity against human Hep G2 cells; format: functional, cell-based; conditions: HepG2
[5] = tested on: WI-38 VA13; assay: Cytotoxicity against human VA13 cells; format: functional, cell-based
[6] = tested on: A549; assay: Cytotoxicity against human A549 cells after 24 hrs by MTT method; format: cell-based; conditions: A549, 24 h
In short: (§1)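 A549 cells were exposed to serial dilutions for 24 h and viability was read by MTT, in triplicate cultures. Viability (%) = (experimental − background absorbance)/(control − background absorbance) × 100, and IC50 was derived from it.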

[7] = tested on: A549; assay: Inhibition of ICAM1 induction in human A549 cells in presence of IL1alpha; format: functional, cell-based
[8] = tested on: A549; assay: Inhibition of ICAM1 induction in human A549 cells at <100 uM pretreated for 1 hr in presence of TNFalpha for 6 hrs; format: functional, cell-based
[9] = tested on: A549; assay: Cytotoxicity against human A549 cells at <100 uM after 24 hrs by MTT method; format: cell-based; conditions: a549, 24 h; in short: as §1
[10] = tested on: A549; assay: Inhibition of ICAM1 induction in human A549 cells <100 uM pretreated for 1 hr at in presence of IL1alpha for 6 hrs; format: functional, cell-based

Compound | IC50 [2] [µM] | IC50 [3] [µM] | IC50 [7] [µM] | IC50 [1] [µM] | IC50 [4] [µM] | IC50 [5] [µM] | IC50 [6] [µM] | Activity [8] | Activity [9] | Activity [10]
C[C@@H]1C(=O)O[C@H]2[C@H]1CC[C@@](C)(O)[C@@H]1CC(=O)[C@@H](C)[C@H]21 | – | – | – | 32 | 230 | 160 | – | – | – | –
C=C1[C@@H]2[C@H]3OC(=O)C(=C)[C@@H]3CC[C@@](C)(O)[C@@H]2C[C@@H]1O[C@@H]1O[C@H](COC(=O)Cc2ccc(O)cc2)[C@@H](O)[C@H](O)[C@H]1OC(=O)Cc1ccc(O)cc1 [CHINENSIOLIDE E] | > 100 | > 100 | – | 23 | 140 | 0.72 | > 100 | inactive | Non-toxic | inactive
CC(=O)O[C@H]1C(=O)[C@@]2(C)[C@H]([C@H](OC(=O)c3ccccc3)[C@]3(O)C[C@H](OC(=O)[C@H](O)[C@@H](NC(=O)c4ccccc4)c4ccccc4)C(C)=C1C3(C)C)[C@]1(OC(C)=O)CO[C@@H]1C[C@@H]2O [PACLITAXEL] | – | – | – | 0.04 | – | – | – | – | – | –
COc1cccc2c1C(=O)c1c(O)c3c(c(O)c1C2=O)C[C@@](O)(C(=O)CO)C[C@@H]3O[C@H]1C[C@H](N)[C@H](O)[C@H](C)O1 [DOXORUBICIN HYDROCHLORIDE] | – | – | – | 0.7 | – | 0.4 | – | – | – | –
C=C1C(=O)O[C@@H]2[C@H]3C(=C)[C@@H](O[C@@H]4O[C@H](COC(=O)Cc5ccc(O)cc5)[C@@H](O)[C@H](O)[C@H]4O)C[C@H]3C(=C)C[C@@H](OC(=O)Cc3ccc(O)cc3)[C@@H]12 [IXEROCHINOSIDE] | > 100 | > 100 | – | – | – | – | > 100 | inactive | Non-toxic | inactive

The next lines start with results.

IC50 [2] [µM] | IC50 [3] [µM] | IC50 [7] [µM] | Compound | IC50 [1] [µM] | IC50 [4] [µM] | IC50 [5] [µM] | IC50 [6] [µM] | Activity [8] | Activity [9] | Activity [10]
16.8 | 16.4 | – | C=C1C(=O)O[C@@H]2[C@H]3[C@H](C)C(=O)C[C@H]3[C@](C)(O)CC[C@@H]12 | 25 | 22 | 27 | > 100 | – | – | –
20.1 | 16.1 | – | C=C1C(=O)O[C@@H]2[C@H]3C(CO)=CC(=O)C3=C(C)CC[C@@H]12 | 2.7 | 25 | 8.5 | > 100 | – | – | –
– | – | 20.9 | C=C1C(=O)O[C@@H]2C3=C(C)C(=O)C[C@H]3[C@](C)(O)CC[C@@H]12 | 24 | 23 | 22 | > 100 | – | – | –
> 100 | > 100 | – | CC1=C2[C@H]3OC(=O)[C@@H](C)[C@@H]3CC[C@@](C)(O)[C@@H]2CC1=O | 25 | 230 | 130 | > 100 | inactive | Non-toxic | inactive
11.4 | 10.9 | – | C=C1C(=O)C[C@@H]2[C@H]1[C@H]1OC(=O)C(=C)[C@@H]1CC[C@@]2(C)O | – | – | – | 64.9 | – | – | –
